Values joined by “and” are separate entries in the source; they are usually repeats but may differ in a detail not shown here. Equal entries are not always repeated.
How the values were obtained:
MtATP-PRT [1] = target: T1, MtATP-PRT (Mycobacterium tuberculosis, UniProt P9WMN1); test: Steady-state inhibition studies with L-histidine; format: biochemical; details: for Kii: 7 mM MgCl2, 200 mM KCl
T1 sequence (P9WMN1 1-284): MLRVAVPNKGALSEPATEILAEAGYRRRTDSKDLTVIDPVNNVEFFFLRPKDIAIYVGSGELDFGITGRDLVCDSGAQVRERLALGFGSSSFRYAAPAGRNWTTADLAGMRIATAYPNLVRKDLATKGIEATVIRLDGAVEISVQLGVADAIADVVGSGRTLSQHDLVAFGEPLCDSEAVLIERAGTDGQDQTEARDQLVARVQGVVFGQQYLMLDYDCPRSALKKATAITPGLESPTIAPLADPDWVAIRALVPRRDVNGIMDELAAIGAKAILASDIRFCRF

MtATP-PRT [2] = target: T1, MtATP-PRT; test: pH studies of L-histidine inhibition; format: biochemical; details: 0.8 mM PRPP fixed
MtATP-PRT [3] = target: T1, MtATP-PRT; test: Pre-steady-state stopped-flow burst kinetics; format: biochemical
MtATP-PRT [4] = target: T1, MtATP-PRT; test: STD-NMR saturation transfer; format: binding; details: 0.6 mM L-histidine, 30 μM HisG, 25 °C
Method in brief: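 STD 1H NMR was run at 14.4 T with 30 μM enzyme and 0.6 mM L-histidine in 50 mM sodium phosphate at each pH, 25 °C. Saturation times of 0.2–2.0 s in 0.2 s steps were recorded interleaved, with on-resonance protein presaturation at 0.8 ppm. A single off-resonance control used 2 s. Water was suppressed by excitation sculpting. Read-out was percent transfer per histidine proton.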

MtATP-PRT [5] = target: T1, MtATP-PRT; test: Gel filtration, solution oligomeric state; details: 20 mM Tris-HCl pH 8, 100 mM NaCl; 2 mM L-histidine, or ATP
Method in brief: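 Recombinant enzyme was expressed in E. coli BL21(DE3)pLysS and Ni-NTA purified. It was injected at 0.1–10 mg/mL onto a Sephacryl S-200 column calibrated with molecular-weight standards. Elution was isocratic for 1.5 column volumes at 0.5 mL/min in 20 mM Tris-HCl pH 8, 100 mM NaCl, with or without 2 mM L-histidine. Apparent mass was read from elution position.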

[6] = no reference given, cited from earlier work
[7] = target: Lactococcus lactis ATP-PRT; details: pH 8; cited from earlier work
MtATP-PRT [8] = target: T1, MtATP-PRT; test: Steady-state kinetics: initial velocities of the forward reaction; format: biochemical

Q: With `N[C@@H](Cc1c[nH]cn1)C(=O)O` [L-histidine] as the compound, how does the Ki (MtATP-PRT [1]) read?
A: 25.7 ± 12.8 µM

Q: And the IC50 (MtATP-PRT [1]; IC50,L-histidine, 50 mM Tris-HCl pH 8.5, 7 mM MgCl2, 200 mM KCl, 1.6 mM ATP, 0.8 mM PRPP, 25 °C)?
A: 33.3 µM and 33 µM

Q: What about the Hill number (MtATP-PRT [1]; IC50 curve, pH 8.5, 1.6 mM ATP, 0.8 mM PRPP) of the same compound?
A: 1.5

Q: What about the Kii (MtATP-PRT [1]; pH 8.50 (Tris-HCl), varied ATP, 0.8 mM PRPP fixed, 25 °C) of the same compound?
A: 27.9 ± 1.9 µM

Q: And the Kii (MtATP-PRT [1]; pH 8.50, varied PRPP, 1.6 mM ATP fixed, 25 °C)?
A: 23.5 ± 6.5 µM

Q: What about the “nature of inhibition versus ATP (in words)” value (MtATP-PRT [1]; varied ATP, saturating PRPP, pH 8.5) of the same compound?
A: linear and uncompetitive

Q: What about the “nature of inhibition versus PRPP (in words)” value (MtATP-PRT [1]; varied PRPP, saturating ATP, pH 8.5) of the same compound?
A: linear and noncompetitive

Q: What about the Kii (MtATP-PRT [2]; pH 8.00, varied ATP) of the same compound?
A: 4 µM and 4.0 ± 0.4 µM

Q: And the Kii (MtATP-PRT [2]; pH 8.25, varied ATP)?
A: 7.9 ± 1.5 µM

Q: What about the Kii (MtATP-PRT [2]; pH 8.50 (pH series), varied ATP) of the same compound?
A: 28.3 ± 2.1 µM

Q: And the Kii (MtATP-PRT [2]; pH 8.75, varied ATP)?
A: 26.8 ± 1.5 µM

Q: What about the Kii (MtATP-PRT [2]; pH 9.00, varied ATP) of the same compound?
A: 50.4 ± 5.5 µM

Q: What about the Kii (MtATP-PRT [2]; pH 9.25, varied ATP) of the same compound?
A: 109.4 ± 6.8 µM

Q: What about the Kd (MtATP-PRT [3]) of the same compound?
A: 27.9 ± 3.2 µM

Q: What about the koff (MtATP-PRT [3]; pH 8.5, read-out: koff,L-histidine) of the same compound?
A: 0.95 ± 0.03 s⁻¹

Q: And the kon (MtATP-PRT [3]; pH 8.5, read-out: kon,L-histidine)?
A: 4880 ± 717 M⁻¹ s⁻¹

Q: What about the “% saturation transfer to L-histidine protons, Cα-H” value (“% saturation transfer … Cα-H” for short) (MtATP-PRT [4]; pH 5.5) of the same compound?
A: 0%

Q: What about the “% saturation transfer to L-histidine protons, Cβ-H2” value (“% saturation transfer … Cβ-H2” for short) (MtATP-PRT [4]; pH 5.5) of the same compound?
A: 0%

Q: And the “% saturation transfer to L-histidine protons, Cδ2-H” value (from here on “% saturation transfer … Cδ2-H”) (MtATP-PRT [4]; pH 5.5)?
A: 0%

Q: And the “% saturation transfer to L-histidine protons, Cε1-H” value (from here on “% saturation transfer … Cε1-H”) (MtATP-PRT [4]; pH 5.5)?
A: 0%

Q: And the “% saturation transfer … Cα-H” value (MtATP-PRT [4]; pH 6.0)?
A: 0%

Q: And the “% saturation transfer … Cβ-H2” value (MtATP-PRT [4]; pH 6.0)?
A: 0%

Q: What about the “% saturation transfer … Cδ2-H” value (MtATP-PRT [4]; pH 6.0) of the same compound?
A: 0%

Q: What about the “% saturation transfer … Cε1-H” value (MtATP-PRT [4]; pH 6.0) of the same compound?
A: 0%

Q: What about the “% saturation transfer … Cα-H” value (MtATP-PRT [4]; pH 6.5) of the same compound?
A: 0%

Q: And the “% saturation transfer … Cβ-H2” value (MtATP-PRT [4]; pH 6.5)?
A: 0%

Q: What about the “% saturation transfer … Cδ2-H” value (MtATP-PRT [4]; pH 6.5) of the same compound?
A: 0%

Q: What about the “% saturation transfer … Cε1-H” value (MtATP-PRT [4]; pH 6.5) of the same compound?
A: 0%

Q: What about the “% saturation transfer … Cα-H” value (MtATP-PRT [4]; pH 7.5) of the same compound?
A: 0%

Q: What about the “% saturation transfer … Cβ-H2” value (MtATP-PRT [4]; pH 7.5) of the same compound?
A: 0%

Q: What about the “% saturation transfer … Cδ2-H” value (MtATP-PRT [4]; pH 7.5) of the same compound?
A: 0%

Q: What about the “% saturation transfer … Cε1-H” value (MtATP-PRT [4]; pH 7.5) of the same compound?
A: 0%

Q: And the “% saturation transfer … Cα-H” value (MtATP-PRT [4]; pH 8.0)?
A: 0%

Q: And the “% saturation transfer … Cβ-H2” value (MtATP-PRT [4]; pH 8.0)?
A: 0%

Q: And the “% saturation transfer … Cδ2-H” value (MtATP-PRT [4]; pH 8.0)?
A: 36.9%

Q: What about the “% saturation transfer … Cε1-H” value (MtATP-PRT [4]; pH 8.0) of the same compound?
A: 40.4%

Q: What about the “% saturation transfer … Cα-H” value (MtATP-PRT [4]; pH 8.5) of the same compound?
A: 0%

Q: And the “% saturation transfer … Cβ-H2” value (MtATP-PRT [4]; pH 8.5)?
A: 0%

Q: What about the “% saturation transfer … Cδ2-H” value (MtATP-PRT [4]; pH 8.5) of the same compound?
A: 81.6%

Q: What about the “% saturation transfer … Cε1-H” value (MtATP-PRT [4]; pH 8.5) of the same compound?
A: 88.2%

Q: What about the “% saturation transfer … Cα-H” value (MtATP-PRT [4]; pH 9.0) of the same compound?
A: 0%

Q: What about the “% saturation transfer … Cβ-H2” value (MtATP-PRT [4]; pH 9.0) of the same compound?
A: 0%

Q: What about the “% saturation transfer … Cδ2-H” value (MtATP-PRT [4]; pH 9.0) of the same compound?
A: 100%

Q: And the “% saturation transfer … Cε1-H” value (MtATP-PRT [4]; pH 9.0)?
A: 100%

Q: And the “influence of ligand on the hexameric oligomeric state of MtATP-PRT” value (MtATP-PRT [5])?
A: not influenced

Q: And the “pKa of the imidazole group” value ([6]; background statement)?
A: ~6.0

Q: What about the “pKa of the α-amino group” value ([6]; stated in discussion) of the same compound?
A: ~9

Q: And the Ki [7]?
A: 81 µM

Q: For `[Cl-].[Cl-].[Mg+2]` [MgCl2], which “Kact,Mg^2+” value (MtATP-PRT [8]; Table 1, saturating substrates, 200 mM KCl, 25 °C) is on record?
A: 1900 ± 600 µM

Q: What about the “Apparent Kact for MgCl2” value (MtATP-PRT [8]; saturating concentrations of both substrates, 200 mM KCl) of the same compound?
A: 1.9 ± 0.6 mM

Q: Which “effect of the thiol reducing agent on the time course” value (MtATP-PRT [8]; data not shown) does the source give for `O[C@@H](CS)[C@@H](O)CS` [DTT] here?
A: did not alter the time course
